# Assay results as given in ChEMBL document CHEMBL1140724, “Identification of human intestinal carboxylesterase as the primary enzyme for activation of a doxazolidine carbamate prodrug” (J Med Chem, 2008).
# Legend:
# [1] = Growth inhibition of human U373MG cells containing UhCE1 expressing plasmid after 1 hr; type: functional, cell-based, U-373MG ATCC; conditions: U373 MG
# Summary of the method: (§1)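 U373MG glioblastoma cells (vector U373IRES, hCE1-overexpressing UhCE1, or hiCE-overexpressing UhiCE) were cultured in DMEM with 10% fetal calf serum and no antibiotics. They were exposed to graded prodrug for 1 h. Growth inhibition was measured as IC50, with points as mean ± standard deviation of six measurements.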
# [2] = Growth inhibition of human U373MG cells containing U373IRES plasmid after 1 hr; type: functional, cell-based, U-373MG ATCC; conditions: U373 MG; summary of the method: as §1
# [3] = Growth inhibition of human U373MG cells containing UhiCE expressing plasmid after 1 hr; type: functional, cell-based, U-373MG ATCC; conditions: U373 MG; summary of the method: as §1
# [4] = Growth inhibition of human U373IRES cells after 1 hr; type: functional, U-373MG ATCC; summary of the method: as §1
# [5] = test system: MCF7; experiment: Growth inhibition of doxorubicin-sensitive human MCF7 cells after 24 hrs in presence of human intestinal carboxylesterase; type: functional, cell-based; conditions: MCF7, 24 h
# Summary of the method: (§2)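 MCF-7 or MCF-7/Adr cells in RPMI 1640 with 10% fetal calf serum were seeded and left overnight to adhere. Medium was then replaced with complete medium holding prodrug in DMSO (1% final), alone or with additive: recombinant hiCE 250 ng/mL, hCE1 2.5 µg/mL, pig liver esterase 30 µg/mL, or N-Hep G2 lysate 83.5 µg protein/mL. Exposure was 24 h, then fresh medium.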
# [6] = test system: MCF7; experiment: Growth inhibition of doxorubicin-sensitive human MCF7 cells after 24 hrs in presence of N-Hep G2 lysate; type: functional, cell-based; conditions: MCF7, 24 h; summary of the method: as §2
# [7] = test system: SK-HEP1; experiment: Growth inhibition of human SK-HEP-1 cells; type: functional, cell-based
# [8] = Growth inhibition of human MCF7/Adr cells; type: functional, cell-based; conditions: NCI/ADR-RES
# [9] = test system: MCF7; experiment: Growth inhibition of doxorubicin-sensitive human MCF7 cells after 24 hrs in presence of pig liver esterase relative to pentyl PABC-Doxorubicin; type: functional
# [10] = Growth inhibition of […] human MCF7/Adr cells after 24 hrs in presence of N-Hep G2 lysate; type: functional, cell-based; conditions: NCI/ADR-RES; summary of the method: as §2
# [11] = test system: MCF7; experiment: (§3) Growth inhibition of doxorubicin-sensitive human MCF7 cells after 24 hrs; type: functional; summary of the method: as §2
# [12] = Growth inhibition of human N-HepG2 cells; type: functional, cell-based
# [13] = test system: MCF7; experiment: Growth inhibition of doxorubicin-sensitive human MCF7 cells after 24 hrs in presence of pig liver esterase; type: functional, cell-based; conditions: MCF7, 24 h; summary of the method: as §2
# [14] = species: Homo sapiens; experiment: Hydrolysing activity of human recombinant intestinal carboxylesterase
# Summary of the method: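 Recombinant baculovirus-expressed hiCE (26 µg/mL) was incubated with 50 µM prodrug in 5% DMSO with FBS/RPMI/PBS pH 7.4. Timed aliquots were quenched in equal-volume ethanol, held at -20 °C overnight and centrifuged. 1 unit = 1 µM Dox per hour; specific activity is per mg protein.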
# [15] = test system: MCF7; experiment: as §3; type: functional, cell-based; conditions: MCF7, 24 h; summary of the method: as §2
# [16] = Growth inhibition of human U373MG cells containing UhiCE expressing plasmid after 1 hr relative to pentyl PABC-Doxorubicin; type: functional, U-373MG ATCC
# Summary of the method: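 UhiCE cells were preincubated 2 h with 10 µM benzil, a membrane-permeable CE inhibitor, before 1 h prodrug exposure. IC50 was compared with prodrug alone, using means of six measurements.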
# [17] = Growth inhibition of […] human MCF7/Adr cells after 24 hrs in presence of N-Hep G2 lysate relative to pentyl PABC-Doxorubicin; type: functional, NCI/ADR-RES
# [18] = Growth inhibition of rat H9c2(2-1) cells; type: functional
# [19] = Growth inhibition of […] human MCF7/Adr cells after 24 hrs in presence of human intestinal carboxylesterase; type: functional, cell-based; conditions: NCI/ADR-RES; summary of the method: as §2
# [20] = test system: MCF7; experiment: Growth inhibition of human MCF7 cells; type: functional, cell-based
# [21] = test system: MCF7; experiment: Growth inhibition of doxorubicin-sensitive human MCF7 cells after 24 hrs in presence of N-Hep G2 lysate relative to pentyl PABC-Doxorubicin; type: functional
# [22] = Growth inhibition of doxorubicin-resistant human MCF7/Adr cells after 24 hrs in presence of human intestinal carboxylesterase; type: functional, NCI/ADR-RES; summary of the method: as §2
# [23] = Growth inhibition of doxorubicin-resistant human MCF7/Adr cells after 24 hrs; type: functional, cell-based; conditions: NCI/ADR-RES; summary of the method: as §2
# [24] = test system: MCF7; experiment: Growth inhibition of doxorubicin-sensitive human MCF7 cells after 24 hrs in presence of human intestinal carboxylesterase relative to pentyl PABC-Doxorubicin; type: functional
# [25] = species: Sus scrofa; experiment: Hydrolysing activity of pig liver esterase assessed as doxorubicin production
# [26] = test system: HepG2; experiment: Growth inhibition of human HepG2 cells; type: functional, cell-based
# [27] = Growth inhibition of […] human MCF7/Adr cells after 24 hrs in presence of human intestinal carboxylesterase relative to pentyl PABC-Doxorubicin; type: functional, NCI/ADR-RES
# [28] = test system: MCF7; experiment: Growth inhibition of doxorubicin-sensitive human MCF7 cells after 24 hrs in presence of human carboxylesterase 1; type: functional, cell-based; conditions: MCF7, 24 h; summary of the method: as §2
# [29] = Growth inhibition of human MCF7/Adr cells after 24 hrs in presence of human carboxylesterase 1; conditions: NCI/ADR-RES
# [30] = Growth inhibition of […] human MCF7/Adr cells after 24 hrs in presence of human carboxylesterase 1 relative to pentyl PABC-Doxorubicin; type: functional, NCI/ADR-RES
# [31] = test system: MCF7; experiment: Growth inhibition of doxorubicin-sensitive human MCF7 cells after 24 hrs in presence of human carboxylesterase 1 relative to pentyl PABC-Doxorubicin; type: functional
smiles,measurement,setting,value
"COc1cccc2c1C(=O)c1c(O)c3c(c(O)c1C2=O)C[C@@](O)(C(=O)CO)C[C@@H]3OC1C[C@H](N)[C@H](O)[C@H](C)O1 (single isomer, unassigned) [DOXORUBICIN]",IC50,[1],158 nM
same,IC50,[2],158 nM
same,IC50,[3],200 nM
CCCCCOC(=O)Nc1ccc(COC(=O)N2CO[C@@H]3[C@H](C)O[C@H](O[C@H]4C[C@](O)(C(=O)CO)Cc5c(O)c6c(c(O)c54)C(=O)c4c(OC)cccc4C6=O)C[C@@H]32)cc1,Fold change,[4],1
same,IC50,[5],15.8 nM
same,IC50,[6],251 nM
same,IC50,[7],1000 nM
same,IC50,[8],316 nM
same,Fold change,[9],>100
same,IC50,[10],158 nM
same,Fold change,[11],1
same,IC50,[12],20 nM
same,IC50,[13],3.98 nM
same,IC50,[1],> 1000 nM
same,Activity,[14],0.065 µM/h
same,IC50,[15],> 1000 nM
same,Fold change,[16],>20
same,Fold change,[17],>6
same,IC50,[2],> 1000 nM
same,IC50,[18],631 nM
same,IC50,[19],12.6 nM
same,IC50,[20],2510 nM
same,Fold change,[21],>4
same,Fold change,[22],> 79
same,IC50,[23],> 1000 nM
same,Fold change,[24],>63
same,Activity,[25],47 µM/h
same,IC50,[26],50.1 nM
same,Fold change,[27],>79
O=S(=O)(Nc1ccc(NS(=O)(=O)c2ccc(Cl)cc2)cc1)c1ccc(Cl)cc1,IC50,[28],1000 nM
same,IC50,[29],794 nM
same,IC50,[15],> 1000 nM
same,Fold change,[30],>1
same,IC50,[23],> 1000 nM
same,Fold change,[31],>1
